From PMC8897208 (Acta Pharmaceutica Sinica. B, 2021)

How the values were obtained:
SIRT6 [1] = molecular target: T1, SIRT6 (Homo sapiens, UniProt Q8N6T7); assay: Fluor de Lys; format: biochemical
Method in brief: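 Recombinant SIRT6 was expressed in E. coli BL21 in LB with 100 μg/mL ampicillin at 37 °C. Expression was induced with 0.5 mmol/L IPTG at OD600 0.8, then grown 18 h at 16 °C and purified by an earlier method.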

SIRT6 [2] = molecular target: T1, SIRT6; assay: In vitro nucleosome deacetylation assay; format: biochemical; conditions: 10 mmol/L, H3K9Ac and H3K18Ac, Western blot
Method in brief: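 Nucleosomes were isolated from HeLa cells and deacetylated in vitro by SIRT6 in the presence of NAD+. H3K9Ac and H3K18Ac were detected by Western blot.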

T1 sequence (Q8N6T7 whole entry): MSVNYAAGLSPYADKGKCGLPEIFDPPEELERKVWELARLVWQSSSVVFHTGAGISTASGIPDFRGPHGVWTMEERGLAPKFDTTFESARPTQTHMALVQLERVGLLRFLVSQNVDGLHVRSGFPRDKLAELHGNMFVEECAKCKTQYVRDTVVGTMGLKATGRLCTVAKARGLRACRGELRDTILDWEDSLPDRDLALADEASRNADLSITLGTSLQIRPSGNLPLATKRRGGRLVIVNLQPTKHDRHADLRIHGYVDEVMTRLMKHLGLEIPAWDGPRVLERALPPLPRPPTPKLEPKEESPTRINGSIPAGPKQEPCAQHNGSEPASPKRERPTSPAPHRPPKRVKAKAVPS

IC50 (SIRT6 [1]) [µM] | inhibition ratio at 50 μmol/L (SIRT6 [1]; FDL assay, substrate Ac-RHKK-Ac-AMC, 50 μmol/L compound) [%] | inhibition of SIRT6 deacetylation on nucleosomes (SIRT6 [2]) | SMILES
26.8 | 64.18 | – | Nc1nonc1-n1cc(C(=O)N/N=C/c2ccccc2O)nn1 [JYQ-1]
– | – | weak inhibition | NC(=O)c1cccnc1 [nicotinamide, reference compound]
